# Laboratory results as given in paper PMC9148379 (Alzheimer's & Dementia, 2021).
# Where two headings read alike, the source gives them in different places.
# Columns and labels:
# [1] = Experiment 7: two-week intermediate storage in the fridge; assay type: in vitro ADME, human; details: EDTA plasma, 2 weeks at −20°C before −80°C; six Aβ assays
# [2] = cited from earlier work; for time from which levels in whole blood at RT started declining: different assays than used in this study
# [3] = Experiment 8: aliquot freeze-thawing; assay type: in vitro ADME, human; details: EDTA plasma; for impact of sample freeze–thawing (up to four cycles) on values: six Aβ assays
# Procedure, shortened: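 Human EDTA plasma subjected to repeated freeze–thaw was compared with reference aliquots (centrifuged 1800 × g at room temperature after 30 min standing at room temperature, aliquoted immediately, stored at −80°C). Each value was normalized to its reference as %recovery, and the group median per condition was taken. A median change >10% was deemed relevant. GFAP was measured with the pre-commercial Simoa Neurology 4-Plex E kit.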
# [4] = cited from earlier work
# [5] = cited from earlier work; remark: listed apart in the source
# [6] = assay type: in vitro ADME, human; details: EDTA whole blood, Simoa N3PA
Substance,decrease of values after two‐week intermittent storage at −20°C [1],time from which levels in whole blood at RT started declining ([2]; ref 33) [h],time from which levels in whole blood at RT started declining ([2]; ref 36) [h],impact of sample freeze–thawing (up to four cycles) on values [3],time from which levels in separated plasma decline at RT [4] [h],"median recovery after four additional freeze–thaw cycles, other biomarkers ([3]; GFAP by Simoa N4PE) [%]",change at the second freeze–thaw cycle ([3]; Simoa N4PE),plasma levels at freeze–thaw cycle 4 [5],time for which t‐tau was stable prior to centrifugation ([2]; other t‐tau assays),"median recovery, tubes held at RT for 3 hours pending centrifugation ([6]; 3 hours) [%]","median recovery, tubes held at RT for 24 hours pending centrifugation ([6]; 24 hours) [%]"
Aβ40: endogenous amyloid beta 40 peptide measured in blood as Alzheimer's disease biomarker,did not,1,48,did not impact,8,–,–,–,–,–,–
Aβ42: endogenous amyloid beta 42 peptide measured in blood as Alzheimer's disease biomarker,did not,1,6,did not impact,6,–,–,–,–,–,–
glial fibrillary acidic protein [GFAP],–,–,–,–,–,113,no change,remained stable,–,–,–
total tau [t‐tau],–,–,–,–,–,–,–,–,up to 6 hours,83,49
